# Measurements from ChEMBL document CHEMBL4387722.
# Legend:
# [1] = target: T1, Phosphotyrosine protein phosphatase (Mycobacterium tuberculosis, UniProt A0A045ISB3); experiment: Inhibition of Mycobacterium tuberculosis His-tagged PtpB expressed in Escherichia coli Rosetta 2 (DE3) using pNPP as substrate after 30 mins by spectrophotometric method
# T1 sequence (A0A045ISB3 whole entry): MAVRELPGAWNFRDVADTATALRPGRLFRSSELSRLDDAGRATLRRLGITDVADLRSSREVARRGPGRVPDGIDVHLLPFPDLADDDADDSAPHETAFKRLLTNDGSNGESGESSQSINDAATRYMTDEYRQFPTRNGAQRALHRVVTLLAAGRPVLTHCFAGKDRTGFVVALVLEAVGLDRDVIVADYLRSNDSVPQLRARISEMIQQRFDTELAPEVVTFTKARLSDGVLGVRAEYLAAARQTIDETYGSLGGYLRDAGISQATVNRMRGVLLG
# [2] = target: T2, Tyrosine-protein phosphatase non-receptor type 5 (Homo sapiens, UniProt P54829); experiment: Inhibition of human PTPN5 expressed in Escherichia coli Rosetta 2 (DE3) using pNPP as substrate after 45 mins by spectrophotometric method
# T2 sequence (P54829 whole entry): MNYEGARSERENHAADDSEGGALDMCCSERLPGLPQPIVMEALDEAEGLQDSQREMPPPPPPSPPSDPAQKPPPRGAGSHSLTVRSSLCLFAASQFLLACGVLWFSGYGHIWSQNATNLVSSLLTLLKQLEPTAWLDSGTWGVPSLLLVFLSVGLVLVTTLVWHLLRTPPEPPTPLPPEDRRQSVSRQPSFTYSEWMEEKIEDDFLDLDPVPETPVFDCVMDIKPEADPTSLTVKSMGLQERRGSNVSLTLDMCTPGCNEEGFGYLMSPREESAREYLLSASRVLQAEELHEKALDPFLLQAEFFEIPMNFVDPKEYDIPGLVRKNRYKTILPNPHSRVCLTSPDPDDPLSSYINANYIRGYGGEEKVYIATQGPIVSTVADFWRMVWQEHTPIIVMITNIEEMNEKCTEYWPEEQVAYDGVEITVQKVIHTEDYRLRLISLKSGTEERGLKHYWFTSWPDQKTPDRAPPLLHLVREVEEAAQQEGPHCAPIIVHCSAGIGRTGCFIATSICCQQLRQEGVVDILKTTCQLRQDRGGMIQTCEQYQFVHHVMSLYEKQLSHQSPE
# [3] = target: T3, Tyrosine-protein phosphatase non-receptor type 1 (Homo sapiens, UniProt P18031); experiment: Inhibition of human PTPN1 expressed in Escherichia coli Rosetta 2 (DE3) using pNPP as substrate after 45 mins by spectrophotometric method
# T3 sequence (P18031 whole entry): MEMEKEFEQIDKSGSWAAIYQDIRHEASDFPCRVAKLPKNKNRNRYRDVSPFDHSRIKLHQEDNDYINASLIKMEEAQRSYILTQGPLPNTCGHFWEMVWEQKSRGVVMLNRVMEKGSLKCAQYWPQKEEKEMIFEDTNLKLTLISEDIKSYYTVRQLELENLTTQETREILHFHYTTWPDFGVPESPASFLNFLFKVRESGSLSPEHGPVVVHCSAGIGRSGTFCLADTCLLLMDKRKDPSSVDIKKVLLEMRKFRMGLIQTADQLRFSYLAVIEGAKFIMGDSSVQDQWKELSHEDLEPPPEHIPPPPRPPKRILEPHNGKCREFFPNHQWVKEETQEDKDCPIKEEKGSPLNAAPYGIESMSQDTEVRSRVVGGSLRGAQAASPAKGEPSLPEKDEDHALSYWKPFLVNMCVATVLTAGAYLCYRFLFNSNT
# [4] = test system: Mycobacterium tuberculosis; experiment: Antitubercular activity against Mycobacterium tuberculosis H37Rv after 5 days at 200 uM relative to control; type: functional; conditions: 120 h
# Summary of the method: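 M. tuberculosis grown in liquid culture with compound at a fixed 200 μM for 5 days. Growth inhibition expressed as percent of control.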
# [5] = target: T4, Tyrosine-protein phosphatase non-receptor type 2 (Homo sapiens, UniProt P17706); experiment: Inhibition of human PTPN2 expressed in Escherichia coli Rosetta 2 (DE3) using pNPP as substrate after 45 mins by spectrophotometric method
# T4 sequence (P17706 whole entry): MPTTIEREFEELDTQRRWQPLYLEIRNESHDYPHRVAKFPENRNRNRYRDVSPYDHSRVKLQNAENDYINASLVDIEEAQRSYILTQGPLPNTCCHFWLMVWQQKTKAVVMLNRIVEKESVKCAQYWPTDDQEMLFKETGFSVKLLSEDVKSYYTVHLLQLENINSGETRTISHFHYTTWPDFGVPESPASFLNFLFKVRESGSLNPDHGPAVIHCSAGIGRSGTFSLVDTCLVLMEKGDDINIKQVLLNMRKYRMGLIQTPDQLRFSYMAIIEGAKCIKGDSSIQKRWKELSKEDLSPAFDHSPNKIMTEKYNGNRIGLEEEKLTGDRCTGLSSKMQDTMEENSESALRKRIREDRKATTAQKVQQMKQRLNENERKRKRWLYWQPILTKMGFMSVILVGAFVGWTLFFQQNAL
Structure (SMILES),IC50 [1],IC50 [2],IC50 [3],inhibition at 200 µM [4],IC50 [5]
O=S(=O)(Nc1ccc2oc(-c3ccc(NS(=O)(=O)c4ccc(Cl)s4)cc3)nc2c1)c1cccc(C(F)(F)F)c1,7.1 µM,16 µM,13 µM,0%,20 µM
CCc1ccc(S(=O)(=O)Nc2ccc(-c3nc4cc(NS(=O)(=O)c5ccc(Cl)s5)ccc4o3)cc2)cc1,6.5 µM,12 µM,14 µM,11%,12 µM
O=C(O)c1cccc(S(=O)(=O)Nc2ccc(-c3nc4cc(NS(=O)(=O)c5cccc(C(=O)O)c5)ccc4o3)cc2)c1,9.9 µM,> 100 µM,> 100 µM,7%,> 100 µM
O=S(=O)(Nc1ccc(-c2nc3cc(NS(=O)(=O)c4cccc(C(F)(F)F)c4)ccc3o2)cc1)c1cccc(C(F)(F)F)c1,2.9 µM,16 µM,12 µM,0%,12 µM
O=[N+]([O-])c1cc(S(=O)(=O)Nc2ccc(-c3nc4cc(NS(=O)(=O)c5ccc(Cl)s5)ccc4o3)cc2)ccc1Cl,4 µM,15 µM,8 µM,29%,18 µM
O=S(=O)(Nc1ccc(-c2nc3cc(NS(=O)(=O)C(F)(F)F)ccc3o2)cc1)C(F)(F)F,42 µM,> 100 µM,> 100 µM,28%,> 100 µM
O=C(O)c1ccc(S(=O)(=O)Nc2ccc(-c3nc4cc(NS(=O)(=O)c5ccc(C(=O)O)cc5)ccc4o3)cc2)cc1,12 µM,> 100 µM,> 100 µM,10%,> 100 µM
O=[N+]([O-])c1ccc(S(=O)(=O)Nc2ccc(-c3nc4cc(NS(=O)(=O)c5ccc([N+](=O)[O-])cc5)ccc4o3)cc2)cc1,6.2 µM,18 µM,27 µM,0%,28 µM
O=S(=O)(Nc1ccc(-c2nc3cc(NS(=O)(=O)c4ccc5ncsc5c4)ccc3o2)cc1)c1ccc2ncsc2c1,20 µM,20 µM,7 µM,0%,12 µM
O=S(=O)(Nc1ccc(-c2nc3cc(NS(=O)(=O)c4ccc5nsnc5c4)ccc3o2)cc1)c1ccc2nsnc2c1,6.4 µM,11 µM,8 µM,0%,11 µM
CCCS(=O)(=O)Nc1ccc(-c2nc3cc(NS(=O)(=O)CCC)ccc3o2)cc1,> 100 µM,83 µM,> 100 µM,13%,> 100 µM
O=S(=O)(Nc1ccc(-c2nc3cc(NS(=O)(=O)c4cccc5ccccc45)ccc3o2)cc1)c1ccc(Cl)s1,2.2 µM,5.1 µM,6.5 µM,12%,7.3 µM
O=S(=O)(Nc1ccc(-c2nc3cc(NS(=O)(=O)c4ccc(Br)cc4)ccc3o2)cc1)c1ccc(Br)cc1,3.6 µM,11 µM,11 µM,0%,18 µM
O=S(=O)(Nc1ccc(-c2nc3cc(NS(=O)(=O)c4cccc(Cl)c4)ccc3o2)cc1)c1cccc(Cl)c1,2.3 µM,13 µM,16 µM,0%,17 µM
COc1ccccc1S(=O)(=O)Nc1ccc(-c2nc3cc(NS(=O)(=O)c4ccccc4OC)ccc3o2)cc1,8.7 µM,19 µM,12 µM,12%,21 µM
COC(=O)c1ccc(S(=O)(=O)Nc2ccc(-c3nc4cc(NS(=O)(=O)c5ccc(C(=O)OC)cc5)ccc4o3)cc2)cc1,11 µM,22 µM,11 µM,0%,17 µM
O=S(=O)(Cc1ccccc1)Nc1ccc(-c2nc3cc(NS(=O)(=O)Cc4ccccc4)ccc3o2)cc1,27 µM,25 µM,23 µM,0%,31 µM
